# PfG6PD inh = PfG6PD enzyme inhibitors, primary screen, biochemical, fluorescence intensity, uHTS; glucose-6-phosphate dehydrogenase-6-phosphogluconolactonase (Plasmodium falciparum 3D7); inhibition, % at 20 µM; PfGluPho enzyme, NADPH resazurin-diaphorase fluorescence; 0.78% of 350,000 active;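 active = inhibition reaching at least a set limit at 20 µM in the primary screen, cut at about 59% in these data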
# Diaphorase inh = diaphorase inhibitors and chemical oxidizers, primary screen, counter-screen for diaphorase-coupled primary assays, biochemical, uHTS, resorufin fluorescence; inhibition, % at 20 µM; diaphorase resazurin-to-resorufin fluorescence, NADH, 16 min; bacterial (C. kluyveri) enzyme, not human; 0.69% of 190,000 active; AID 1217, 2008;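 active = primary screen inhibition at 20 µM above a set limit, cut at about 50% in these data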
#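 Assay system: diaphorase enzyme from Clostridium kluyveri. Quantity: enzyme working solution with 0.14 U/mL diaphorase. Schedule: reaction incubation of 16 min at room temperature. Technique: resorufin fluorescence, excitation 544 nm, emission 590 nm. Controls: No-NADH positive control and DMSO neutral control.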
# Diaph act CS = compounds boosting diaphorase resazurin reduction – biochemical, uHTS, resorufin fluorescence, counter-screen for diaphorase-coupled primary assays, primary screen; activation factor at 20 µM; Diaphorase/resazurin coupled assay, 16 min; stronger effect = higher value; 1 = vehicle wells, 0 = NADH-free wells; 0.005% of 190,000 active;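 active = diaphorase activity raised at least twofold by the compound at 20 µM; inactive = activation factor below 2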
#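 Material: Purified diaphorase enzyme from Clostridium kluyveri | Buffer or medium: 50 mM HEPES pH 7.4 with 4.542 mM MgCl2, 0.005% Tween 20 | Times: 16 min enzyme reaction, ambient temperature | Signal: Red resorufin fluorescence at 544/590 nm excitation/emission | Measure: Increased resorufin signal from activators or reducing compounds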
# G6PDH CS = L. mesenteroides G6PDH inhibitors, counter-screen for G6PDH-coupled screening assays, biochemical, Leuconostoc mesenteroides enzyme; AID 1020, 2008; Purified L. mesenteroides G6PDH, diaphorase/resazurin coupled fluorescence, 45 min; inhibition, % at 5 µM; glucose-6-phosphate dehydrogenase [Leuconostoc mesenteroides]; 0.12% of 200,000 active; in the data active = inhibition above about 50%
# Tb hexokinase = Trypanosoma brucei hexokinase 1 inhibitors, primary screen, biochemical, G6PDH-coupled NADH absorbance, MLSCN library; hexokinase 1 [Trypanosoma brucei]; recombinant TbHK1, G6PDH-coupled NADH A340; inhibition, % at 10 µM; 0.11% of 220,000 active; AID 1430, 2008;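 active = inhibition of 50% or more in the single-dose primary screen; inactive = inhibition below 50%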
# HKDC1 inh = HKDC1 hexokinase inhibitors, primary screen, biochemical, fluorescence, uHTS | Q2TB90 | recombinant HKDC1, G6PDH/diaphorase resazurin coupled fluorescence | inhibition, % at 20 µM | 0.16% of 340,000 active | AID 493160, 2011;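 active = inhibition above about 35% when tested at 20 µM, limit read from the data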
# Target sequence (Q2TB90 whole entry, looked up): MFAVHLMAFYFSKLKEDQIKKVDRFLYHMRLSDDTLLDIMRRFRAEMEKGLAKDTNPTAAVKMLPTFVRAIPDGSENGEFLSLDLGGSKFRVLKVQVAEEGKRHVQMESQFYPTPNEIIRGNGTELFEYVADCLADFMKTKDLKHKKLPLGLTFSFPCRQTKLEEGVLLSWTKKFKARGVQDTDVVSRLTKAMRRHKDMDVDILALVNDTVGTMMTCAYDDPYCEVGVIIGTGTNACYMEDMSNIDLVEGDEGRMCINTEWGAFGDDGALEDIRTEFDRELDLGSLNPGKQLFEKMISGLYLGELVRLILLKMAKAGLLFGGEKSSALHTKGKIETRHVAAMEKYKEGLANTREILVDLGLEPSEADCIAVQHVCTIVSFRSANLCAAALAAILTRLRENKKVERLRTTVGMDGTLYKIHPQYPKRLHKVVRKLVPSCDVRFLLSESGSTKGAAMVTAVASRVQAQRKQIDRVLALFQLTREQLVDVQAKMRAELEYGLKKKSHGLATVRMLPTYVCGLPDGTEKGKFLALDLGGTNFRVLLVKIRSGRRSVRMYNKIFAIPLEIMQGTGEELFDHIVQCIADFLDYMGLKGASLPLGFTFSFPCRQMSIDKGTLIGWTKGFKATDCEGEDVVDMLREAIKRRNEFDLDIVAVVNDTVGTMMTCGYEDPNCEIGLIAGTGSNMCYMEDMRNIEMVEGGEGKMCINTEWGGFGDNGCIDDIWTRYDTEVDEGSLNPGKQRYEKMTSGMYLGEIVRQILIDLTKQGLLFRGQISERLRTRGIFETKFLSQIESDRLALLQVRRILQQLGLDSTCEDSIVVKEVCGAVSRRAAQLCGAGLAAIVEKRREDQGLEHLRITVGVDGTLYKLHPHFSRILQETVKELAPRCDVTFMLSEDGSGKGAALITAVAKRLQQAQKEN
#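 Incubation: 90 min at room temperature in dark / Material: recombinant HKDC1 (HK5) hexokinase enzyme, produced in-house / Quantity: enzyme 5 µg/mL final / Compound: one dose of 20 µM, 1% DMSO / Reagent: glucose and ATP substrates / Buffer or medium: Tris pH 8.0 buffer with MgCl2, Tween-20, BSA, BME / Technique: resorufin fluorescence at 613 nm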
# PfG6PD confirm = PfG6PD inhibitors, hit retest, confirmation, biochemical, fluorescence intensity, single concentration; shares compounds with PfG6PD inh; recombinant PfGluPho, NADPH-diaphorase-resazurin fluorescence; inhibition, % at 20 µM; 34% of 2,400 active;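 active = inhibition of at least 50% at 20 µM in any single replicate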
# Diaph ctr 10uM = diaphorase inhibitors and chemical oxidizers, confirmation, counter-screen for P. falciparum G6PD inhibitor project, biochemical, fluorescence intensity, 10 µM NADPH; shares compounds with PfG6PD inh; diaphorase-coupled resazurin reduction, NADPH 10 uM; inhibition, % at 20 µM; 39% of 820 active;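 active = average inhibition reaching 50% or more with the compound at 20 µM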;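 note: resorufin red fluorescence formed as diaphorase reduces resazurin using NADPH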
# Diaphorase 30uM = diaphorase inhibitors and chemical oxidizers, confirmation, counter-screen for P. falciparum G6PD inhibitor project, biochemical, fluorescence intensity, 30 µM NADPH | shares compounds with PfG6PD inh | Diaphorase/resazurin coupled assay, resorufin fluorescence | inhibition, % at 20 µM | 29% of 820 active | AID 504863, 2011;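 active = inhibition averaging 50% or more, tested at 20 µM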
# Numbers stand for hits; i = inactive; nt = no result given. A selection: hits, their analogues and other compounds. The true share with any hit is near 1.3%.
SMILES,PfG6PD inh,Diaphorase inh,Diaph act CS,G6PDH CS,Tb hexokinase,HKDC1 inh,PfG6PD confirm,others
CCS(=O)(=O)c1cc([N+](=O)[O-])c(Sc2ccccc2NC(C)=O)s1,61.9,nt,nt,nt,i,i,i,
COc1ccc(OC)c(NC(=O)Cn2nc(C)c3ccccc3c2=O)c1,i,nt,nt,nt,nt,i,nt,
CC(=NNC(=S)N1CCCCC1)c1ccccn1,i,nt,nt,nt,nt,nt,nt,
CC1(C)Cc2c(sc(NC(=O)C(=O)N3CCCC3)c2C(=O)O)CO1,i,nt,nt,nt,nt,i,nt,
CCc1ccc(OCC(=O)N/N=C/c2cc([N+](=O)[O-])ccc2N2CCOCC2)cc1,96,i,i,i,i,i,56,Diaph ctr 10uM=i;Diaphorase 30uM=i
COc1ccc(N2C(=O)CC(Cc3ccccc3)C2=O)cc1 (stereo not given),i,i,i,i,i,i,nt,
CCN(CC(=O)Nc1cc(Cl)ccc1C)C(=O)c1oc2ccc(OC)cc2c1C,i,nt,nt,nt,nt,i,nt,
CC[C@@]1(C(=O)OC)N[C@H](CN(C)C(=O)Nc2ccc(OC)cc2)[C@@H]2C(=O)N(C)C(=O)[C@@H]21,i,nt,nt,nt,nt,i,nt,
COC(=O)c1cccc(NC(=O)CCN2C(=O)NC(C)(C)C2=O)c1,i,nt,nt,nt,nt,nt,nt,
Cc1cccc(NC(=O)N2CCC(NC(=O)C3CCCCC3)CC2)c1,i,nt,nt,nt,nt,i,nt,
O=C(NCc1cccs1)c1cc(S(=O)(=O)N2CCOCC2)c(Cl)cc1Cl,i,nt,nt,nt,nt,i,nt,
CCN(CC)c1ccc(NC(=O)COc2ccccc2C#N)cc1S(=O)(=O)Nc1ccc(OC)cc1,i,i,i,i,i,i,nt,
Cc1n[nH]c(=O)c2c(NC(=O)CSc3nnc(-c4ccco4)n3C)oc(C)c12,i,nt,nt,nt,nt,i,nt,
CCOC(=O)C1=C(C)N=C2c3ccccc3C(=O)C2C1c1ccc(Cl)cc1 (stereo not given),i,i,i,i,i,i,nt,
CC(=O)N/C(=C\c1ccccc1)C(=O)NCC(=O)O,i,i,i,i,i,i,nt,
COc1ccc(C2CC(=O)N3CN(c4ccc(C)c(Cl)c4)CSC3=C2C#N)cc1OC (stereo not given),59,60,i,i,i,i,i,
CCN(C(=O)c1cccc(NC(=O)c2ccccc2)c1)C1CCCCC1,i,nt,nt,nt,nt,i,nt,
Cc1cccc(OCC(=O)N/N=C/c2cc([N+](=O)[O-])ccc2N2CCOCC2)c1,118,i,i,i,i,i,68,Diaph ctr 10uM=57;Diaphorase 30uM=59
CCC1CCC/C1=N\NC(=O)c1ccoc1C (stereo not given),i,nt,nt,nt,nt,i,nt,
Cc1cc(C)c2c(n1)sc1c(N3CCCCC3)ncnc12,70,nt,nt,nt,i,i,i,
Cc1cc(C)c(C#N)c(=N)o1,66,i,i,i,i,i,i,
COc1cc(/C=C2\OC(=O)c3c(OC)cccc32)ccc1O,74,i,i,i,i,i,i,
Fc1ccc(C[n+]2csc3ccccc32)cc1,64,i,i,i,i,i,i,
COc1cccc(N/C(SCc2cccc([N+](=O)[O-])c2)=C(/C#N)C(N)=O)c1,i,i,i,i,i,i,nt,
CC(C)Cn1c([N+](=O)[O-])nc2c1c(=O)[nH]c(=O)n2C,71,nt,nt,nt,i,i,55,Diaph ctr 10uM=i;Diaphorase 30uM=i
COC(=O)CCCC1=CC2=CC(=O)C(C)(OC(=O)c3cccs3)C(=O)C2=CN1C1CC1 (stereo not given),61.7,nt,nt,nt,i,i,i,

# Screens from PubChem.
